# Assays:
# [1] = biological target: T1, Amine oxidase [flavin-containing] B (Bos taurus, UniProt P56560); experiment: Kinetic parameter for the time dependent inhibition of Bovine liver Monoamine Oxidase B at 25 degrees C (pH= 7.4).; details: cattle; for kinact: read-out: k2 (converted)
# T1 sequence (P56560 whole entry): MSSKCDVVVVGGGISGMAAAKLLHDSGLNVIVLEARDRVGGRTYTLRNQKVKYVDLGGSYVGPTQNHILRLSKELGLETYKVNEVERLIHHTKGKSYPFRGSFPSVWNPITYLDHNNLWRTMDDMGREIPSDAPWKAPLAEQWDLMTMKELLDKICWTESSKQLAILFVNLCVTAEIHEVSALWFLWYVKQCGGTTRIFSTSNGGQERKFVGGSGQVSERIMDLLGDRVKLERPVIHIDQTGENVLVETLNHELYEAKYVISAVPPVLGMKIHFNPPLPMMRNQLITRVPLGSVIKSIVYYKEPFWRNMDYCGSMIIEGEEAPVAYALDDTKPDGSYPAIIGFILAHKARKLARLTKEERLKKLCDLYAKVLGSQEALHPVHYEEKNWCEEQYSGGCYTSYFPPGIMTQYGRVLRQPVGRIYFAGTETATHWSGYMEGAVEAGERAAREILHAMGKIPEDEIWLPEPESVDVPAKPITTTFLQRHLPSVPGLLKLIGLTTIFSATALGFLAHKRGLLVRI
# How it was run: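 Purified beef liver mitochondrial MAO (0.02 unit) was preincubated at 25 °C in 50 mM potassium phosphate, pH 7.4, with allenic amine (1 µM-10 mM). Aliquots taken over time were assayed in duplicate for residual activity against benzylamine at 250 nm. kobsd came from nonlinear fit to E = E0 exp(-kobsd t) + E∞, and k2 and Ki by Kitz-Wilson analysis. For slow inactivators, k2 came from kobsd at one concentration plus a separately measured competitive Ki.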
# [2] = biological target: T1, Amine oxidase [flavin-containing] B; experiment: In vitro inhibition of bovine monoamine oxidase B.
# How it was run: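 Beef liver mitochondrial MAO was purified and assayed spectrophotometrically in 67 mM potassium phosphate, pH 7.2, at 25 °C. MAO (0.002 unit) was run with benzylamine hydrochloride (100, 200, 300 or 400 µM) and inhibitor at various concentrations. Initial rates of benzaldehyde formation were read at 250 nm, four replicates per combination, and competitive Ki was fitted from the initial rates.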
# [3] = biological target: T1, Amine oxidase [flavin-containing] B; experiment: Inhibitory activity against Monoamine Oxidase B of Bovine liver in competitive inhibition assay at 25 degree C (pH=7.4)
# Bos taurus = organism: Bos taurus; experiment: Competitive inhibition of Bovine liver MAO-B at […]; assay type: functional
# [4] = biological target: T2, Amine oxidase [flavin-containing] B (Rattus norvegicus, UniProt P19643); experiment: Competitive inhibition of Rat liver Monoamine Oxidase B at 30 degree C (pH= 7.2)
# T2 sequence (P19643 whole entry): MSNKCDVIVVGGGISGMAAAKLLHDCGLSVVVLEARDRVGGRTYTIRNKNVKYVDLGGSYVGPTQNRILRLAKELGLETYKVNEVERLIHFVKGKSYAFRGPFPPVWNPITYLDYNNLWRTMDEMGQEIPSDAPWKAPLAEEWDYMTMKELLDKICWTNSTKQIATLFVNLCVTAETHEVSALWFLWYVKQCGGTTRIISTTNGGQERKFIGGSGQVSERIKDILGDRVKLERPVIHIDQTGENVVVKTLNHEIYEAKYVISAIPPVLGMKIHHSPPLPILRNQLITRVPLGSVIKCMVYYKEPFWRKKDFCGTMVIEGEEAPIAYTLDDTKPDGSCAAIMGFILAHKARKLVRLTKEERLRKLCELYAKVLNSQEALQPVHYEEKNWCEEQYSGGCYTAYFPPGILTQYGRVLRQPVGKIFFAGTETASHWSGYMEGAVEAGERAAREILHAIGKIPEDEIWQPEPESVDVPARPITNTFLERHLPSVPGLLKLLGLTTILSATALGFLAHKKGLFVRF
# [5] = biological target: T2, Amine oxidase [flavin-containing] B; experiment: Competitive inhibition of Rat liver Monoamine Oxidase B at 37 degree C (pH= 7.4)
SMILES,Ki [2] [µM],Ki [3] [µM],k2 [1] [min⁻¹],other results
CC=C=CCN(C)C[C@H](C)c1ccccc1 (mixture of isomers),180,–,–,kinact [1]: 0.00015 s⁻¹
CN[C@H]1CCCc2ccccc21,–,1.4,–,–
CC=C=CCN(C)[C@H]1CCCc2ccccc21 (stereo in doubt),150,–,0.0006,–
CC=C=CCN(C)Cc1ccccc1.O=C(O)C(=O)O (stereo in doubt; 2 (R)),200,–,1,–
C[C@H](N)c1ccccc1,–,520,–,Ki (Bos taurus): 150 µM
CC=C=CCN(C)[C@@H](C)c1ccccc1 (mixture of isomers),2600,–,0.012,–
CN[C@@H](C)c1ccccc1,–,1600,–,–
CC=C=CCN(C)[C@H](C)c1ccccc1 (stereo in doubt),730,–,0.61,–
CC=C=CCN(C)C[C@@H](C)c1ccccc1 (mixture of isomers),690,–,–,kinact [1]: 0.000117 s⁻¹
C[C@H](N)Cc1ccccc1 [DEXTROAMPHETAMINE],–,300,–,Ki [4]: 580 µM; Ki [5]: 160 µM
CC=C=CCN(C)[C@@H]1CCCc2ccccc21 (mixture of isomers),250,–,0.13,–
CC=C=CCN(C)C (stereo in doubt; 1 (R)),59,–,–,kinact [1]: 0.00367 s⁻¹
CN[C@@H](C)Cc1ccccc1 [METHAMPHETAMINE],–,550,–,Ki [5]: 270 µM
CN[C@@H]1CCCc2ccccc21,–,12,–,–
CN[C@H](C)c1ccccc1,–,630,–,–
CC=C=CCN(C)Cc1ccccc1.O=C(O)C(=O)O (stereo in doubt; 2 (S)),820,–,0.16,–
CC=C=CCN(C)C (stereo in doubt; 1 (S)),100,–,0.29,–
CC=C=CCN(C)CCc1ccccc1 (stereo in doubt; 4 (S)),650,–,0.13,–
CC=C=CCN(C)[C@@H]1CCCc2ccccc21 (stereo in doubt),200,–,0.8,–
C[C@@H](N)Cc1ccccc1 [LEVAMFETAMINE],–,380,–,Ki [4]: 760 µM; Ki [5]: 180 µM
CC=C=CCN(C)[C@@H](C)c1ccccc1 (stereo in doubt),1100,–,–,kinact [1]: 0.000117 s⁻¹
C[C@@H](N)c1ccccc1,190,–,–,–
CN[C@H](C)Cc1ccccc1,–,800,–,Ki [5]: 550 µM
CC=C=CCN(C)CCc1ccccc1 (stereo in doubt; 4 (R)),430,–,0.99,–
CC=C=CCN(C)[C@H](C)c1ccccc1 (mixture of isomers),1800,–,–,kinact [1]: 0.00733 s⁻¹
CC=C=CCN(C)[C@H]1CCCc2ccccc21 (mixture of isomers),150,–,0.012,–
